Test results from BindingDB's records for doi:10.1021/jm970460b (University of Wisconsin-Milwaukee, 1998).

Biological target: Gamma-aminobutyric acid receptor subunit alpha-6/beta-3/gamma-2 (Homo sapiens, UniProt Q16445+P18507+P28472)
Assay: Binding affinity measured using LtK- cell membranes expressing Gamma-aminobutyric acid A receptor alpha-6-beta-3-gamma-2
Summary of the method: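 Cells scraped, resuspended in 10 mM KH2PO4/100 mM KCl, pH 7.4. Incubation 1 h at 4 °C to equilibrium, filtration, scintillation counting. Ki from iterative least-squares fit, mean of two determinations.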

Gamma-aminobutyric acid receptor subunit alpha-6/beta-3/gamma-2, sequence (Q16445 whole entry): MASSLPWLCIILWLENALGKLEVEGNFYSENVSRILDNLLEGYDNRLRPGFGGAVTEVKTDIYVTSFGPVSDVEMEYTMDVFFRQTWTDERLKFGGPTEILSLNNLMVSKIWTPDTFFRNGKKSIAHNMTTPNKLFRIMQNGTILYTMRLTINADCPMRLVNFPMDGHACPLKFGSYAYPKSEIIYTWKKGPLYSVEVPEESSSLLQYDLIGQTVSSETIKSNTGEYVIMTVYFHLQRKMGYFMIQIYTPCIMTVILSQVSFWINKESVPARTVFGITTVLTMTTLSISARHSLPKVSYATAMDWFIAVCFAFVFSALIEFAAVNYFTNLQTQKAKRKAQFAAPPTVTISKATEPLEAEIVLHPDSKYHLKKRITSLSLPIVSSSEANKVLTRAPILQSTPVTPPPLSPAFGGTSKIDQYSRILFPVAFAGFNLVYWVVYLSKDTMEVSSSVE
Gamma-aminobutyric acid receptor subunit alpha-6/beta-3/gamma-2, sequence (P18507 as listed by the source): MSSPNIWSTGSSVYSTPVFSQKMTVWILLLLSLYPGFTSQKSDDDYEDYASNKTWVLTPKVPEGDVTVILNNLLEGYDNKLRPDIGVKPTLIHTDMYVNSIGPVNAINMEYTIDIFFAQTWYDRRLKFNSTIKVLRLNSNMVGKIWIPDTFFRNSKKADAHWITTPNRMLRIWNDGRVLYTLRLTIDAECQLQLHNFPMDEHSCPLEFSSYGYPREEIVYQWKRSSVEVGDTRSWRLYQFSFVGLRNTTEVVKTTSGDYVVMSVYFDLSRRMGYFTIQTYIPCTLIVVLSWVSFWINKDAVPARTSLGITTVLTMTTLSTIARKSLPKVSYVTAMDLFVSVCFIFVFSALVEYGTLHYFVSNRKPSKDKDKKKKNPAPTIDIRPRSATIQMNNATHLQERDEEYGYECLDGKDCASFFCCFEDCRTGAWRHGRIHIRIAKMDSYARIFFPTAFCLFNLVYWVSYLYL
Gamma-aminobutyric acid receptor subunit alpha-6/beta-3/gamma-2, sequence (P28472 whole entry): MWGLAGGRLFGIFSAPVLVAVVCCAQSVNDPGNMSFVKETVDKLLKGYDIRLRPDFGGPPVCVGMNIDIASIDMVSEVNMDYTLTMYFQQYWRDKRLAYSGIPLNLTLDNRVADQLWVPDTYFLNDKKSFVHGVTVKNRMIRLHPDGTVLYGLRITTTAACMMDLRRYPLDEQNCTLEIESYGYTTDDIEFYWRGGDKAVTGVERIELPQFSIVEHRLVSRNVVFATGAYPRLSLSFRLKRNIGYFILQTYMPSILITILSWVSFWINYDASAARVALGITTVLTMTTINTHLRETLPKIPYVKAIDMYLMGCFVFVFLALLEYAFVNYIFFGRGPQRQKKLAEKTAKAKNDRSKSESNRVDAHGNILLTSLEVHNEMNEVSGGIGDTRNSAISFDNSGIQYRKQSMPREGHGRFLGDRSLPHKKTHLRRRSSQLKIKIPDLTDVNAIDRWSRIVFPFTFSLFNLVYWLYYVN

Ki: > 1000 nM
SMILES: CCOC(=O)c1[nH]cc2nc3ccc(OCc4ccccc4)cc3c-2c1COC [6-Benzyloxy-4-methoxymethyl-9H-beta-carboline-3-carboxylic acid ethyl ester]
